From PubChem
hERG protect: compounds protecting human hERG from proarrhythmic drug block; AID 1511; 310,000 tested, 0.51% active; activation (rescue from dofetilide block), less the hit threshold, % at 10 µM; CHO-hERG, FluxOR thallium flux, dofetilide IC70 present;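 active = activation above the mean of controls blocked by dofetilide plus 5 SD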;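 note: thallium influx through hERG after potassium depolarization seen as dye fluorescence rise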
Target sequence (Q12809 whole entry, looked up): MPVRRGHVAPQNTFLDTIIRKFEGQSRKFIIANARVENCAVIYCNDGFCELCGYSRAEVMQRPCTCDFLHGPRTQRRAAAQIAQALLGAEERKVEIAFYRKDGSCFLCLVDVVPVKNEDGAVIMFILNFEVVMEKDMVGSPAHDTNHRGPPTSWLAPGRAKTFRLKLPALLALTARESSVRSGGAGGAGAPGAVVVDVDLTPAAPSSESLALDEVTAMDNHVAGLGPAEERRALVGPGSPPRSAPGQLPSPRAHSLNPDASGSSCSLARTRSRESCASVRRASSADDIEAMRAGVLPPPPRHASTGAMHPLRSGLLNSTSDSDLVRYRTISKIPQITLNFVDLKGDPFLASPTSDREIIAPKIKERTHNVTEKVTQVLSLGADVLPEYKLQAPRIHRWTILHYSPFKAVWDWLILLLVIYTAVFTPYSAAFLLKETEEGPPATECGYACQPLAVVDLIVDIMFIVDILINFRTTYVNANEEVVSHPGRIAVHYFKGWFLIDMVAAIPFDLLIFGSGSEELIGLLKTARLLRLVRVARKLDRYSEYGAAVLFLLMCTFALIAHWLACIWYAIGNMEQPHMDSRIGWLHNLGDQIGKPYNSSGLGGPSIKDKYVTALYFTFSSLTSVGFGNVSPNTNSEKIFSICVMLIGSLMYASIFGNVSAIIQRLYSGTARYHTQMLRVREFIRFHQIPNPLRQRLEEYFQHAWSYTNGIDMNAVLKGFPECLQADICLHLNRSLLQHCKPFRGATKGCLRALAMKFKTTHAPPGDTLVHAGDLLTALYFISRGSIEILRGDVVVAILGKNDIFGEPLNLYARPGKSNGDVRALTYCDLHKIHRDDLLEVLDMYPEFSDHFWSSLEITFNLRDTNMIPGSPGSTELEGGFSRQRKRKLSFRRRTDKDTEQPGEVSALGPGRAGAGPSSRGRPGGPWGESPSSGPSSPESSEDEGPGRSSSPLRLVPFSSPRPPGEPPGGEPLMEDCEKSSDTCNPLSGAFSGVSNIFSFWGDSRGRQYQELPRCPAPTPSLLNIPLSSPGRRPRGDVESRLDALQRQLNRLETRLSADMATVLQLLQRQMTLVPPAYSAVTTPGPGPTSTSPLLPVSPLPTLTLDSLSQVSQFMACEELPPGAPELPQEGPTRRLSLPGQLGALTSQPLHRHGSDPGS
KCNQ1 inh: blocks the human KCNQ1 potassium channel; CHO-K1 KCNQ1, FluxOR thallium flux fluorescence; stronger effect = higher value; B-score at 10 µM; 310,000 tested, 1.3% active;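 active = compounds whose thallium flux B-score, printed positive for inhibition, exceeds three library SD while starting fluorescence stays within three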;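 note: channel opened by potassium depolarization with thallium stimulus after 20 min compound exposure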
KCNK3 inh: human KCNK3 channel inhibition, primary screen. AID 602410. CHO-KCNK3 thallium flux, FluxOR fluorescence; stronger effect = lower value. 340,000 tested, 0.84% active. O14649. B-score at 10 µM;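 active = B-score under library mean minus 4 SD, starting fluorescence ratio at most library mean plus 5 SD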;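 note: more negative B-score means stronger inhibition of thallium flux through KCNK3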
PHOSPHO1 inh: blocks human PHOSPHO1 phosphatase activity; Q8TCT1; inhibition, % at 13.3 µM; AID 1565; recombinant PHOSPHO1, absorbance phosphatase assay; 290,000 tested, 1.1% active; in the data active = inhibition above about 60%
KCNQ1 act: human KCNQ1 channel potentiation or activation; P51787; CHO-K1 KCNQ1, thallium flux FluxOR fluorescence; stronger effect = higher value; B-score at 10 µM; 310,000 tested, 0.35% active; AID 2648;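 active = fluorescence ratio B-score, a plate-corrected score, at least three library SD, with initial intensity B-score within 5 SD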
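Test system: CHO-K1 cells stably expressing KCNQ1 / Medium: assay buffer / Also added: depolarizing K+/Tl+ stimulus, K2SO4 and Tl2SO4 each 12.5 mM in 5x stock / Incubation: 90 min dye loading and 20 min compound exposure, both at room temperature / Signal: thallium influx via FluxOR fluorescence, kinetic imaging / Evaluation: B score of baseline-normalized fluorescence ratio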
KCNK9 inh: human KCNK9 channel inhibition. Q9NPC2. HEK293 KCNK9, FluxOR thallium flux fluorescence; stronger effect = lower value. B-score at 10 µM. 310,000 tested, 1.2% active. AID 488922;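 active = ratio B-score over 3 SD below the library mean, with starting fluorescence within 5 SD of its mean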;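 note: negative B-score means less thallium flux so channel inhibition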
The depositor's hits bear a star; i = inactive; x = not tested or not shown. The list is not random: actives were taken first. Their share in the collection is about 4%.

SMILES	hERG protect	KCNQ1 inh	KCNK3 inh	PHOSPHO1 inh	KCNQ1 act	KCNK9 inh
CCn1c(=O)c(C(=O)NNS(=O)(=O)c2ccc(Br)cc2)c(O)c2ccccc21	-9.1	6*	i	49.8	i	i
Cc1ccc(C(=O)Nc2cc([N+](=O)[O-])ccc2C)cc1	-9.2	i	i	-3.0	i	i
O=Cc1cc(N=Nc2ccccc2Cl)ccc1O	-19.6	i	i	13.7	11*	i
Cc1ccc(N(CN2C(=O)C3CC=CCC3C2=O)C(=O)c2ccco2)cc1Cl (stereo unspecified)	4.0	i	i	-13.9	i	i
COc1ccccc1N1CCN(C(=O)c2cc3c(C)nc4ccccc4c3o2)CC1	-18.2	i	i	17.4	i	i
COC(=O)CSc1nc(C)c(C)c(C)c1C(N)=O	-3.4	i	i	62.2*	i	i
Cc1cccc2sc(NC(=O)c3ccc(OCC4CCCO4)cc3)nc12 (stereo unspecified)	6.5*	i	i	12.6	i	i
CC1C(=O)c2ccccc2CC1C(=O)O (stereo unspecified)	x	x	i	x	x	x
Cc1nc(SCC(=O)c2ccc(F)cc2)n[nH]1	-15.3	i	i	94.8*	i	i
O=C1C=CN(C(=O)Oc2ccccc2)CC1	-3.4	i	i	-57.4	i	i
Cc1ccnc(Nc2nc(-c3ccc(O)cc3)cs2)c1	-1.6	i	i	26.5	i	-6.68*
CC(C)(C)c1ccc(OCCCC(=O)NC2=NCCS2)cc1	-3.9	i	i	14.1	i	i
C=CC[C@H](CC(=O)N(CCO)Cc1ccccc1)C(=O)N[C@H](C)COC(=O)[C@@H](CC=C)CC(=O)OC(C)(C)C	x	x	i	x	x	x
C=CCSC1=N/C(=C\c2cc(OCC)c(OC(C)=O)c([N+](=O)[O-])c2)C(=O)S1	-16.9	9*	i	7.4	i	i
O=C(CNC(=O)c1ccccc1F)NC1=NCCS1	-6.0	i	i	7.7	i	i
COc1cccc(N2CCN(C(=O)CCS(=O)(=O)c3ccc4c(c3)oc(=O)n4C)CC2)c1	-1.8	i	i	12.1	i	i
O=[N+]([O-])c1cc([N+](=O)[O-])c(Oc2cccc3ccccc23)cc1NN1CCCCC1	x	x	i	x	x	x
CCOCCOCN(C#N)c1nc(OC)nc(N(C)C)n1	48.9*	i	i	38.2	i	i
CCCOc1ccc(CSCCNC(=S)Nc2ccccc2)cc1	-3.1	i	i	-7.1	i	i
Cc1nn(-c2ccccc2)nc1C(=O)NNC(=O)c1cccc2ccccc12	-12.3	i	i	16.0	15*	i
CCOC(=O)c1cc2c(ccn2C)n1CC(=O)N(C)C	-11.2	i	i	20.8	i	i
CC(=O)NCCc1nc2ccccc2[nH]1	-0.7	i	i	-3.0	i	i
O=C1/C(=C/c2ccco2)SC(=S)N1CC1CCCO1 (stereo unspecified)	-9.0	i	i	3.8	i	i
O=C(c1ccc(CS(=O)c2cccc(Cl)c2)o1)N1CCOCC1 (stereo unspecified)	-6.3	i	i	-11.4	i	i
COc1ccc(/C=C/C(=O)NC(=S)NNC(=O)c2cccs2)cc1	16.1*	i	i	-44.5	i	i
SMILES	hERG protect	KCNQ1 inh	KCNK3 inh	PHOSPHO1 inh	KCNQ1 act	KCNK9 inh
CC(C)C[C@@H](CN)NC(=O)c1nc[nH]c1C(=O)N[C@@H](CC(C)C)C(=O)CNC[C@H](C)NC(=O)c1nc[nH]c1C(=O)N[C@@H](C)C(=O)O	x	x	i	x	x	x
CCN(CC)c1ccc(NC(=O)Nc2ccc(C(C)=O)cc2)cc1	-4.9	i	i	84.6*	i	i
Nc1ncnc(Sc2ncccn2)c1[N+](=O)[O-]	-16.3	i	i	-30.0	i	i
N#Cc1cccc(NC(=O)c2nc(-c3ccccc3)n(-c3ccccc3)n2)c1	7.1*	i	i	0.9	i	i
Cc1ccc(C)c2sc(NC(=O)c3nc4ccccc4s3)nc12	8.9*	i	i	1.3	25*	i
COc1ccc(C(=O)NCCn2cc(SCC(=O)NCc3ccco3)c3ccccc32)cc1	-6.4	i	i	61.5*	i	i
CCOC(=O)/C(O)=C(\C#N)c1nc2ccccc2[nH]1	-11.4	i	i	-3.7	i	i
Cc1cc(C)n2nc(C(=O)N3CCOCC3)nc2n1	8.0*	i	i	6.2	i	i
COc1ccc(N2CCN(C(=O)c3ccc(F)cc3)CC2)c([N+](=O)[O-])c1	-9.5	i	i	27.4	i	i
CC(=O)N1CCc2cc(S(=O)(=O)NC(Cc3ccccc3)C(=O)Nc3cc(C)ccn3)ccc21 (stereo unspecified)	-7.4	i	i	10.8	i	i
CNCc1c(OCc2ccc(F)cc2)ccc2ccccc12	-18.9	i	i	20.3	i	i
COc1ccc(NC(=O)c2oc3ccc(S(=O)(=O)N4CCOCC4)cc3c2C)c(OC)c1	x	x	i	x	x	x
Cc1ccc(S(=O)(=O)C(C#N)c2nc3ccccc3nc2N2CC(C)OC(C)C2)cc1C (stereo unspecified)	-6.2	i	i	78.5*	i	i
COc1cc(C(=S)N2CCC(C)CC2)ccc1O	-8.2	i	i	66.0*	i	i
COc1ccc(CCNC(=O)C23CCC(C)(C(=O)C2=O)C3(C)C)cc1OC (stereo unspecified)	-4.2	i	i	50.7	i	i
COc1ccc(C2=Nn3c(nnc3-c3ccccc3Cl)SC2)cc1OC1CCCC1	x	x	i	x	x	x
Cc1ccc(/C=N/NC(=S)N2CCOCC2)cc1	-3.8	i	i	61.7*	i	i
CCC(=O)OCCNc1cc(Sc2nccn2C)c2nonc2c1[N+](=O)[O-]	-38.2	7*	i	6.6	i	i
COc1ccc(C2CC(=O)Oc3c(C(CCN4CCCC(C)C4)c4ccc(N(C)C)cc4)c(OC)cc(OC)c32)cc1 (stereo unspecified)	-9.9	7*	i	8.5	i	i
O=[N+]([O-])c1ccccc1OCCN1CCCC1	-7.1	i	i	x	i	i
C[C@@H]1CC[C@@]23COC(=O)C2=CCC[C@@H]3[C@@]1(C)CC/C(=C/CO)CO	x	x	i	x	x	x
